Data on 46 compounds can be found in ChEMBL document CHEMBL4828761, “Development and crystallography-aided SAR studies of multifunctional BuChE inhibitors and 5-HT6R antagonists with β-amyloid anti-aggregation properties” (Eur J Med Chem, 2021).

Assay [1] addresses Cholinesterase (Equus caballus, UniProt P81908). Kind of assay: Inhibition of equine serum BuChE using BTC as substrate preincubated with enzyme for 5 mins followed by substrate addition for 5 mins by Ellman's method. In kind it is cell-free.
The target of assay [2] is T1, Cholinesterase (Homo sapiens, UniProt P06276). Kind of assay: Inhibition of BuChE in human plasma using BTC as substrate preincubated with enzyme for 5 mins followed by substrate addition for 5 mins by Ellman's method. Format: cell-free. Summed up: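 Human plasma BuChE at 0.384 U/mL final, with DTNB in 0.1 M phosphate pH 8.0. […] BTC solution (0.00375 M) added; A412 after 5 min. Run in triplicate; IC50 from nonlinear regression of residual activity versus concentration.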

For assay [3], the target named is 5-hydroxytryptamine receptor 6 (Homo sapiens, UniProt P50406). Kind of assay: Displacement of [3H]LSD from human 5HT6 receptor expressed in CHO-K1 membrane incubated for 60 mins by solid scintillation counting analysis. In kind it is cell membranes.
Assay [4] has as its target T1, Cholinesterase. Kind of assay: Inhibition of BuChE in human plasma using BTC as substrate at 10 uM preincubated with enzyme for 5 mins followed by substrate addition for 5 mins by Ellman's method relative to control. Format: cell-free. As to conditions: time 10.0 min. Summed up: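 Human plasma BuChE at 0.384 U/mL final, with DTNB in 0.1 M phosphate buffer pH 8.0. Compound at 10 µM screened, preincubated 5 min at 36 °C.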

Assay [5] has as its target Amyloid-beta precursor protein (Homo sapiens) (UniProt P05067). The assay can be described thus: Inhibition of amyloid beta (1 to 42) (unknown origin) self aggregation at 10 uM incubated for 24 to 48 hrs by Thioflavin-T based fluorometric assay. The following applies: time lower […], time upper 48.0 hrs.

T1 sequence (P06276 whole entry): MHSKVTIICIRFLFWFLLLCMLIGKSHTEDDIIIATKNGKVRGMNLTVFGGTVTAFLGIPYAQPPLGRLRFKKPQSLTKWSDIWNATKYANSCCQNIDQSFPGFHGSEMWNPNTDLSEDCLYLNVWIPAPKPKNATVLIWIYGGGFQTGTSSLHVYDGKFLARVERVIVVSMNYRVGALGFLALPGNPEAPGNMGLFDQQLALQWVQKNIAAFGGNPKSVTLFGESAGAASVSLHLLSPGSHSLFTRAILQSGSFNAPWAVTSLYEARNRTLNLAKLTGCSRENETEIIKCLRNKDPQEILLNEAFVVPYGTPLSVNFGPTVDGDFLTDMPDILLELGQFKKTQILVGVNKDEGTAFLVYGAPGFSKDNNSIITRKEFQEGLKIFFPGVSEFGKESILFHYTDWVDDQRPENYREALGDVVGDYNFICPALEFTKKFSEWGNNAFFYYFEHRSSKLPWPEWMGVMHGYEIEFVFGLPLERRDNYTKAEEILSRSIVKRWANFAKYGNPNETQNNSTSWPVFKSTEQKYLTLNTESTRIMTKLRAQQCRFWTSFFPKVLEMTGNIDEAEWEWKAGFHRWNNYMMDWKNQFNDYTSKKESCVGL
Sequence of 5-hydroxytryptamine receptor 6 (P50406 whole entry): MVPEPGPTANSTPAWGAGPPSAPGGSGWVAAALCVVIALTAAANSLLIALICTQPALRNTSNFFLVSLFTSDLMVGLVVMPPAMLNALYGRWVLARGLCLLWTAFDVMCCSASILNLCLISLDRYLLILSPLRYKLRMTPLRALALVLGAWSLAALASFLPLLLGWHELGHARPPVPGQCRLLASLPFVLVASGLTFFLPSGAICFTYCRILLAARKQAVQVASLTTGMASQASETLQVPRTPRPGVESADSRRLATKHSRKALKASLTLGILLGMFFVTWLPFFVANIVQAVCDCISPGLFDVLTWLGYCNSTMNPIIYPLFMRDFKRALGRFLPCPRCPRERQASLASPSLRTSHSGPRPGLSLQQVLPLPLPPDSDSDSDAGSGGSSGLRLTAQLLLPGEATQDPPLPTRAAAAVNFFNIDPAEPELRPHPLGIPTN
Sequence of Amyloid-beta precursor protein (Homo sapiens) (P05067 whole entry): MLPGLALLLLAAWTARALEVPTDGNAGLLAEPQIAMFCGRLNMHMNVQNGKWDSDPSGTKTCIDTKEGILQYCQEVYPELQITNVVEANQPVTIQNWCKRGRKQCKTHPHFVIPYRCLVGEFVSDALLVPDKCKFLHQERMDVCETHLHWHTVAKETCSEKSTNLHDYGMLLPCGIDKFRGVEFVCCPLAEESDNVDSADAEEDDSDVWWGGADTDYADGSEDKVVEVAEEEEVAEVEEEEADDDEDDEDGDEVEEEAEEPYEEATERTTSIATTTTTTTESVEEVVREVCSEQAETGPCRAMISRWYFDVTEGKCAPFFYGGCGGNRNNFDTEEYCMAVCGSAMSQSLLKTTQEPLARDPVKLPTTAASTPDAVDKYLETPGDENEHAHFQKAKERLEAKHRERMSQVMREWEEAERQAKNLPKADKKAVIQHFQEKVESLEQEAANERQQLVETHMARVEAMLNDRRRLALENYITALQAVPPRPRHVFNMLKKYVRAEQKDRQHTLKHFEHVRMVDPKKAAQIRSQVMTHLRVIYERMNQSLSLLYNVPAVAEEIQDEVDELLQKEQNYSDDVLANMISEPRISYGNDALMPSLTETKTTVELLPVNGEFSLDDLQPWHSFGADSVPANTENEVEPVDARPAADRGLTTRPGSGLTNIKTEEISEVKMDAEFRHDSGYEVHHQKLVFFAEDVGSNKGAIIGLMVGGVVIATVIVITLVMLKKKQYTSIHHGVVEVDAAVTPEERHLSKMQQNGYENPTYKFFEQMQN
Sequence of Cholinesterase (Equus caballus, UniProt P81908) (P81908 whole entry): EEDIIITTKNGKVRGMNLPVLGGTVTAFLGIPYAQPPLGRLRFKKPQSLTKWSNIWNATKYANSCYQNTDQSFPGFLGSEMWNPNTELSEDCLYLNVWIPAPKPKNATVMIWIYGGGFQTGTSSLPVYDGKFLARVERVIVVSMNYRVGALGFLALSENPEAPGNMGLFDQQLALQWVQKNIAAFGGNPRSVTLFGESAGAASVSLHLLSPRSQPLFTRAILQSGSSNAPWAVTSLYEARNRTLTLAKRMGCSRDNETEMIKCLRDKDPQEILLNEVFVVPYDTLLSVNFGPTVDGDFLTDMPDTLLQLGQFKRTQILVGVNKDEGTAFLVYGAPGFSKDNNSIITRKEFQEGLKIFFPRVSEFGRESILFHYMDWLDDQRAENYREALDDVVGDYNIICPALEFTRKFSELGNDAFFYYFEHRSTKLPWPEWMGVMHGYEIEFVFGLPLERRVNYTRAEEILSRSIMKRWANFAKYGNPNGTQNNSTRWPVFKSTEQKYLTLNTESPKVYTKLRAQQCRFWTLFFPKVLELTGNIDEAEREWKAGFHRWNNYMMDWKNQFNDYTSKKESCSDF

Regarding `CC(C)(C)OC(=O)N1CCCC(CNCCOc2cccc3c2ccn3S(=O)(=O)c2cccc3ccccc23)C1` (stereo unspecified), on Cholinesterase [1], the IC50 was determined as 5.8 nM.
On to `CC(C)(C)OC(=O)N1CCCC(CNCCOc2cccc3c2CCN3S(=O)(=O)c2ccccc2)C1` (stereo unspecified), for which the IC50 on Cholinesterase [1] worked out at 201 nM; against Cholinesterase [2] it was 1360 nM.
`O=S(=O)(c1ccccc1)n1ccc2c(OCCNCc3ccc(F)cc3)cccc21` yielded an IC50 against Cholinesterase [1] of 985 nM. This compound yielded a Ki in assay [3] of 6 nM. The inhibition was under 50% on Cholinesterase [4] and 40.5% in assay [5].
Consider `CC(=O)Nc1ccc(CNCCOc2cccc3c2ccn3S(=O)(=O)c2ccccc2)cc1`, for which, on Cholinesterase [1], half-maximal inhibition (IC50) required 3800 nM. The compound also gave a Ki in assay [3] of 0.3 nM. Also, the inhibition at Cholinesterase [4] is under 50%; in assay [5], under 20%.
`COc1ccc(CNCCOc2cccc3c2ccn3S(=O)(=O)c2ccccc2)cc1` returned an IC50 at Cholinesterase [1] of 1330 nM. The compound further came in with an inhibition constant (Ki) in assay [3] of 1.4 nM. Further, the inhibition at Cholinesterase [4] is under 50%; in assay [5], 54.2%.
Consider `O=S(=O)(c1ccccc1)n1ccc2c(OCCNCc3cc(Cl)cc(Cl)c3)cccc21`, for which inhibition at Cholinesterase [1] was half-maximal at 414 nM (IC50).
`CC(=O)Oc1ccc(CNCCOc2cccc3c2CCN3S(=O)(=O)c2ccccc2)cc1` displayed an IC50 on Cholinesterase [1] of 660 nM. Moreover, the Ki in assay [3] stood at 70 nM. The inhibition against Cholinesterase [4] is under 50%; in assay [5], under 20%.
Consider `O=S(=O)(c1ccccc1)n1ccc2c(N3CCN(Cc4ccccc4)CC3)cccc21`, for which the Ki in assay [3] was determined as 60 nM. Also, the values for the inhibition (against Cholinesterase [4]; in assay [5]) were under 50% and under 20%, respectively.
`CC(C)(C)OC(=O)N1CCCC(CNCCOc2cccc3c2CC(=O)N3Cc2ccccc2)C1` (stereo unspecified) registered a concentration for half-maximal inhibition (IC50) against Cholinesterase [1] of 1080 nM. In assay [3], the affinity corresponds to a Ki of 146 nM. Moreover, the figures for the inhibition (against Cholinesterase [4]; in assay [5]) were under 50% and 65.2%, respectively.
`Cc1cccc(CNCCOc2cccc3c2ccn3S(=O)(=O)c2cccc3ccccc23)c1` yielded an IC50 on Cholinesterase [1] of 148 nM. Moreover, in assay [3], the affinity corresponds to a Ki of 12 nM. The inhibition against Cholinesterase [4] was under 50%; in assay [5], 23.6%.
In the same order, the values of `Cc1ccc(CNCCOc2cccc3c2ccn3S(=O)(=O)c2ccccc2)o1` are 3000 nM, 3 nM, under 50% and under 20%.
Taken in the same sequence, the figures for `O=S(=O)(c1ccccc1)n1ccc2c(OCCNCC3CCCNC3)cccc21` (stereo unspecified) were 2260 nM, 75 nM, under 50% and 27.3%.
In the case of `O=S(=O)(c1ccccc1)n1ccc2c(OCCNCC3CCCC3)cccc21`, the results for the IC50 against Cholinesterase [1] and at Cholinesterase [2] were 269 nM and 1360 nM, respectively.
`O=S(=O)(c1ccccc1)n1ccc2c(OCCNCc3ccc(Cl)cc3)cccc21`: the half-inhibitory concentration (IC50) against Cholinesterase [1] came out at 1320 nM. In addition, the affinity in assay [3], expressed as Ki, was 16 nM. Besides, the inhibition against Cholinesterase [4] is under 50%; in assay [5], under 20%.
At Cholinesterase [1], `CN(C)c1cccc(CNCCOc2cccc3c2ccn3S(=O)(=O)c2ccccc2)c1` displayed an IC50 of 894 nM. The compound also registered a Ki in assay [3] of 6 nM. The inhibition on Cholinesterase [4] was under 50%; in assay [5] it was under 20%.
Take `CNCCOc1cccc2c1ccn2S(=O)(=O)c1ccccc1`: the Ki in assay [3] is 1.6 nM. Further, the inhibition was under 50% against Cholinesterase [4] and under 20% in assay [5].
For the compound `c1ccc(CNCCOc2cccc3c2ccn3Cc2ccccc2)cc1`, the IC50 against Cholinesterase [1] was found to be 626 nM. In assay [3], this compound had a Ki of 232 nM. Also, the inhibition is under 50% on Cholinesterase [4] and 71.3% in assay [5].
`O=S(=O)(c1cccc2ccccc12)n1ccc2c(OCCNCc3ccccc3)cccc21` had an IC50 on Cholinesterase [1] of 401 nM.
Consider `CSc1ccc2c(c1)C(N1CCN(C)CC1)Cc1ccccc1S2` (stereo unspecified), for which the inhibition on Cholinesterase [4] was under 50%.
In turn, `CC(C)(C)OC(=O)N1CCCC(CNCCOc2cccc3c2[nH]c(=O)n3Cc2ccccc2)C1` (stereo unspecified) yielded an IC50 on Cholinesterase [1] of 467 nM. This compound also returned a Ki in assay [3] of 155 nM. Also, the values for the inhibition (against Cholinesterase [4]; in assay [5]) were under 50% and 43.9%, respectively.
`CC(=O)Oc1cccc(CNCCOc2cccc3c2ccn3S(=O)(=O)c2ccccc2)c1`: the results for the IC50 at Cholinesterase [1] and against Cholinesterase [2] were 474 nM and 5620 nM, respectively.
In turn, `CC(=O)Oc1ccc(CNCCOc2cccc3c2ccn3S(=O)(=O)c2cccc3ccccc23)cc1` gave an IC50 on Cholinesterase [1] of 261 nM. Affinity in assay [3] was put at a Ki of 24 nM. The inhibition is under 50% against Cholinesterase [4] and under 20% in assay [5].
Consider `Cc1cccc(CNCCOc2cccc3c2ccn3S(=O)(=O)c2ccccc2)c1`, for which the results for the IC50 on Cholinesterase [1] and against Cholinesterase [2] were 401 nM and 2820 nM, respectively.
Regarding `Cc1cccc(CNCCOc2cccc3c2CCN3S(=O)(=O)c2ccccc2)c1`, the IC50 on Cholinesterase [1] was 2300 nM. In assay [3], this compound had a Ki of 12 nM. Also, the inhibition against Cholinesterase [4] is under 50%; in assay [5], under 20%.
Taken in the same sequence, the figures for `Cc1cccc(CNCCOc2cccc3c2CCN3Cc2ccccc2)c1` were 1260 nM, 1470 nM, under 50% and 72.6%.
On to `COc1ccc(NS(=O)(=O)c2ccc(I)cc2)cc1N1CCN(C)CC1`, for which, at Cholinesterase [4], the inhibition is under 50%.
On Cholinesterase [1], `O=S(=O)(c1ccccc1)n1ccc2c(OCCNCc3cccc(C(F)(F)F)c3)cccc21` came in with an IC50 of 2200 nM. In assay [3], this compound came in with a Ki of 4 nM. The inhibition is under 50% on Cholinesterase [4] and under 20% in assay [5].
Taken in the same sequence, the figures for `COc1ccc(CNCCOc2cccc3c2ccn3S(=O)(=O)c2ccccc2)cc1OC` were 3320 nM, 0.5 nM, under 50% and 36.8%.
As to `O=S(=O)(c1ccccc1)n1ccc2c(OCCNCc3cccc(Cl)c3)cccc21`, the IC50 worked out at 580 nM on Cholinesterase [1] and 11800 nM at Cholinesterase [2]. For the same compound, the affinity in assay [3], expressed as Ki, was 5 nM. Moreover, the inhibition was over 50% on Cholinesterase [4] and under 20% in assay [5].
At Cholinesterase [1], `O=[N+]([O-])c1ccc(CNCCOc2cccc3c2ccn3S(=O)(=O)c2ccccc2)cc1` displayed an IC50 of 18300 nM. In assay [3], the Ki stood at 22 nM. The inhibition at Cholinesterase [4] was under 50%; in assay [5], 35.1%.
Turning to `O=S(=O)(c1ccccc1)n1ccc2c(OCCNCc3ccc4c(c3)OCCO4)cccc21`, the IC50 on Cholinesterase [1] turned out to be 2170 nM. For the same compound, in assay [3], the affinity corresponds to a Ki of 0.5 nM. Moreover, the inhibition against Cholinesterase [4] was under 50%; in assay [5], under 20%.
In the same order, the values of `CN(CCOc1cccc2c1ccn2S(=O)(=O)c1ccccc1)Cc1ccccc1` are 1420 nM, 27 nM, under 50% and under 20%.
Taken in the same sequence, the figures for `COC(=O)c1ccc(CNCCOc2cccc3c2ccn3S(=O)(=O)c2ccccc2)cc1` were 14300 nM, 13 nM, under 50% and under 20%.
With `COc1cccc(CNCCOc2cccc3c2ccn3S(=O)(=O)c2ccccc2)c1`, on Cholinesterase [1], the IC50 was found to be 1660 nM. The compound further returned a Ki in assay [3] of 3.6 nM. Also, the results for the inhibition (against Cholinesterase [4]; in assay [5]) were under 50% and 27.6%, respectively.
Turning to `O=S(=O)(c1ccccc1)n1ccc2c(OCCNCc3ccccc3Cl)cccc21`, the IC50 was determined as 881 nM at Cholinesterase [1] and 10500 nM against Cholinesterase [2].
On to `CC(C)(C)OC(=O)N1CCC(CNCCOc2cccc3c2ccn3S(=O)(=O)c2ccccc2)CC1`, for which half-maximal inhibition against Cholinesterase [1] (IC50) was put at 4820 nM. This compound came in with a Ki in assay [3] of 7 nM. Moreover, the values for the inhibition (at Cholinesterase [4]; in assay [5]) were under 50% and 69.7%, respectively.
In the same order, the values of `c1ccc(CNCCOc2cccc3c2CCN3Cc2ccccc2)cc1` are 997 nM, 389 nM, under 50% and 72.5%.
Taken in the same sequence, the figures for `CCOc1cccc(CNCCOc2cccc3c2ccn3S(=O)(=O)c2ccccc2)c1` were 2410 nM, 3 nM, under 50% and under 20%.
`O=S(=O)(c1ccccc1)n1ccc2c(OCCNCC3CC3)cccc21` registered an IC50 against Cholinesterase [1] of 2220 nM. Moreover, the affinity in assay [3] corresponds to a Ki of 2.7 nM. For the same compound, the inhibition at Cholinesterase [4] is under 50%; in assay [5], under 20%.
As for `CC(=O)Oc1ccc(CNCCOc2cccc3c2ccn3S(=O)(=O)c2ccccc2)cc1`, the IC50 against Cholinesterase [1] turned out to be 228 nM; against Cholinesterase [2], 1920 nM.
`O=S(=O)(c1ccccc1)n1ccc2c(OCCNCc3ccncc3)cccc21` returned an inhibitory constant (Ki) in assay [3] of 3 nM. Besides, the inhibition against Cholinesterase [4] is under 50%; in assay [5], under 20%.
Regarding `CCOc1ccc(CNCCOc2cccc3c2ccn3S(=O)(=O)c2ccccc2)cc1`, half-maximal inhibition against Cholinesterase [1] (IC50) required 3300 nM. The affinity in assay [3], expressed as Ki, was 13 nM. Besides, the figures for the inhibition (on Cholinesterase [4]; in assay [5]) were under 50% and under 20%, respectively.
In the same order, the values of `CN(C)c1ccc(CNCCOc2cccc3c2ccn3S(=O)(=O)c2ccccc2)cc1` are 3080 nM, 3.5 nM, under 50% and under 20%.
As to `O=S(=O)(c1ccccc1)N1CCc2c(OCCNCc3ccccc3)cccc21`, half-maximal inhibition at Cholinesterase [1] (IC50) required 1320 nM.
With `O=S(=O)(c1ccccc1)n1ccc2c(OCCNCc3ccccn3)cccc21`, the IC50 on Cholinesterase [1] turned out to be 1290 nM. Besides, the affinity in assay [3], expressed as Ki, was 0.4 nM. For the same compound, the inhibition on Cholinesterase [4] was under 50%; in assay [5], under 20%.
For `Cc1cccc(CNCCOc2cccc3c2ccn3Cc2ccccc2)c1`, on Cholinesterase [1], the IC50 stood at 958 nM. The same compound registered a Ki in assay [3] of 293 nM. The compound further displayed an inhibition at Cholinesterase [4] of under 50%.
